# High-throughput results as filed in PubChem.
# Apaf-1 inh: inhibitors of human Apaf-1 apoptosome, primary screen, biochemical, DEVD-Rh110 fluorescence, uHTS. actives 0.71% (n = 330,000). inhibition, % at 20 µM. reconstituted apoptosome caspase-3 activity. AID 489030, 2010. Apoptotic protease-activating factor 1 (Homo sapiens), O14727; active means inhibition of at least 40% at 20 µM;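 further: plate controls were DMSO wells for no effect and DEVD-CHO caspase inhibitor wells for full effect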
#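 Medium: Hepes buffer, pH 7.5 / System: biochemical Apaf-1 apoptosome reconstitution / Measured by: Rh110 fluorescence, excitation 480 nm, emission 540 nm / Times: compound with Apaf-1, dATP, procaspase-3 30 min, then 50 min reaction, room temperature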
# UCH37 inh: inhibitors of human UCH37 deubiquitinase, primary screen, biochemical, Ub-AMC cleavage, fluorescence. actives 0.33% (n = 330,000). purified proteasome/UCH37. inhibition, % (no concentration beside the values). Ubiquitin carboxyl-terminal hydrolase isozyme L5 (Homo sapiens), Q9Y5K5;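 active means mean inhibition over replicate wells above about 20%, limit read from the data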;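 further: 0% = compound-free wells with enzyme and 100% = wells lacking proteasome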
#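 Signal – fluorescence, ex 355 nm, em 460 nm · System – Proteasome-bound UCH37 · Input – 0.15 nM proteasome as dispensed · Timing – 30 min preincubation with enzyme, 25 min cleavage at room temperature · Read-out basis – percent inhibition of cleavage signal versus uninhibited and no-proteasome wells · Medium – Tris-HCl pH 7.4 with ATP-MgCl2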
# GSTO1 inh: inhibitors of recombinant GSTO1, primary screen, counter-screen for RBBP9 inhibitor project, biochemical, fluorescence polarization; Glutathione S-transferase omega-1 (Homo sapiens), P78417; activity-based probe fluorescence polarization; inhibition, % at 5.96 µM; actives 1.1% (n = 300,000);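 active means inhibition above the campaign mean inhibition plus 3 SD, cut at about 35% in these data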;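 further: 0% = GSTO1-1 with DMSO and 100% = wells lacking GSTO1-1 enzyme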
# PP5 inh: PP5 phosphatase inhibitors, primary screen, biochemical, fluorescence; Serine/threonine-protein phosphatase 5 (Homo sapiens), P53041; purified PP5c, OMFP substrate fluorescence; inhibition, % at 6.7 µM; actives 0.18% (n = 320,000); AID 1987, 2009;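 active means inhibition above the campaign's mean inhibition across all tested compounds plus 3 SD, cut at about 9.5% in these data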;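 further: 0% = DMSO only and 100% = 100 µM cantharidin control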
# CTSL1 counter: Fasciola hepatica cathepsin L1 inhibitors, primary screen, counter-screen for PFM18AAP inhibitor project, biochemical, QFRET, fluorogenic peptide substrate. inhibition, % at 5.96 µM. recombinant F. hepatica cathepsin L1, Z-Leu-Arg-MCA fluorescence. actives 0.49% (n = 300,000);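 active means inhibition above the mean of all tested compounds plus 3 SD, set per screening campaign, cut at about 17% in these data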;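 further: 0% = plate median of test compound wells and 100% = 1 µM Z-Phe-Ala-diazomethylketone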
# PAD4 FP inh: human PAD4 inhibitors, primary screen, biochemical, fluorescence polarization, 1536-well format | Protein-arginine deiminase type-4 (Homo sapiens), Q9UM07 | recombinant PAD4, RCA probe fluorescence polarization | inhibition, % at 6.36 µM | actives 0.41% (n = 330,000) | AID 485272, 2010;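 active means percent inhibition above a cutoff equal to the mean of all tested compounds plus 3 SD, cut at about 15% in these data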;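 further: 0% = PAD4 with RCA probe and DMSO and 100% = probe without PAD4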
# PP5 inh confirm: PP5 phosphatase inhibitors, confirmation, biochemical, fluorescence, human. Purified PP5, fluorogenic phosphatase substrate. shares compounds with PP5 inh. inhibition, % at 6.7 µM. actives 22% (n = 460); in the data active means inhibition above about 9.5%
# PP1 inh counter: PP1 phosphatase inhibitors, counter-screen for PP5 inhibitor project, biochemical, fluorescence, triplicate; actives 4% (n = 460); inhibition, % at 6.7 µM; AID 2355, 2010; shares compounds with PP5 inh; PP1 enzyme, fluorescent phosphatase substrate; in the data active means inhibition above about 16%
# The depositor's hits bear a star; . = no result given; ! = not active in a repeat. Hits are enriched below; roughly 2% of the tested compounds scored in any of these assays.
SMILES,Apaf-1 inh,UCH37 inh,GSTO1 inh,PP5 inh,CTSL1 counter,PAD4 FP inh,PP5 inh confirm,PP1 inh counter
CCc1ccccc1NC(=O)N1CCCC(CCC(=O)N(C)CCc2ccccn2)C1 (configuration not stated),-14,2,4,0,-2,-4,.,.
CCOC(=O)c1c(C(F)(F)C(F)(F)C(F)(F)C(F)(F)F)n[nH]c1C,16,1,11,14*,5,0,9.9*,13
COc1ccc(C(=O)OCCc2sc[n+](CC(=O)c3ccccc3)c2C)cc1,27,1,-7,1,2,-3,.,.
O=C(NCCN1CCOCC1)c1cc(Cl)ccc1Cl,-6,-1,.,.,.,.,.,.
CCOC(=O)c1c(NC(=O)C2C3CCC(O3)C2C(=O)O)sc2c1CCCC2 (configuration not stated),20,4,2,14*,7,-2,11*,7
Cc1ccc2occ(C=NNC(=O)c3ccncc3)c(=O)c2c1,.,-73,.,.,.,.,.,.
Cc1ccc(C(=O)ON=CC2=C(Cl)c3ccccc3CC2)cc1,.,5,.,.,.,.,.,.
Cc1cc(C(=O)NN=Cc2ccc(C)o2)c2ccccc2n1,.,9,.,.,.,.,.,.
COc1ccc(C(=O)NC2CCN(CC(=O)NCc3cccc(OC)c3)CC2)cc1,-2,1,3,12*,-3,1,-3,-6
COC(=O)c1ccc(NC(=O)C2C3C=CC(O3)C2C(=O)O)cc1 (configuration not stated),1,1,-7,21*,1,4,5,6
COc1ccc2[nH]c(=O)c(CN(Cc3cccs3)S(=O)(=O)c3c(C)ccc4nsnc34)cc2c1,14,0,-1,9.8*,-3,0,1,2
CCNc1nc(Nc2ccc(C)c(Cl)c2)c2cnn(C)c2n1,15,-5,-17,10*,1,-9,0,3
CC1=NN(c2ccccc2)C(=O)/C1=C\C=C1/N(C)c2ccccc2C1(C)C,26,6,72*,10*,5,-9,9,7
COc1ccc2c(c1)[nH]c1c(=O)n(N=CC3C(C)C=C(C)CC3C)c(=O)[nH]c12 (configuration not stated),.,0,.,.,.,.,.,.
NC(CN1CCCC1=O)=NO,.,2,.,.,.,.,.,.
CCOc1ccc(-c2[nH]ncc2Oc2cccc(OC)c2)c(O)c1,12,3,-7,12*,4,-4,4,4
CN(CC(O)CN1CCOCC1)S(=O)(=O)O (configuration not stated),-9,5,-1,14*!,-2,1,-7,-5
CC(C)C[C@H](NC(=O)c1nc[nH]c1C(=O)NCC(=O)OC(C)(C)C)C(=O)OCc1ccccc1,23,-1,-11,12*,0,-1,9,9
CC(=O)NCc1ccc(S(=O)(=O)NN=Cc2ccccc2)cc1,.,2,.,.,.,.,.,.
Cc1ccc(-c2c(C)sc(NC(=O)C3C4CCC(O4)C3C(=O)O)c2C(=O)OC(C)C)cc1 (configuration not stated),8,1,-6,13*,1,-9,-3,3
Cc1ccc(Nc2nc(/N=C/NO)n[nH]2)cc1C,-3,.,7,11*,-3,-4,-4,-4
COc1ccc2cc1Oc1ccc(cc1)C[C@H]1c3cc(c(OC)cc3CCN1C)Oc1c(OC)c(OC)cc3c1[C@H](C2)N(C)CC3,32,1,2,3,0,-5,.,.
CCOC(=O)C(NC(=O)Nc1ccc(O)cc1)(c1ccccc1)C(F)(F)F (configuration not stated),26,7,21,11*,-3,0,1,0
COc1ccc(Cl)cc1NC(=S)NNC(=O)c1cccs1,8,0,11,1,2,2,.,.
Cc1cc(C(=O)N2CCc3ccccc32)c2ccccc2n1,6,2,4,9.8*,0,-4,-4,-2
SMILES,Apaf-1 inh,UCH37 inh,GSTO1 inh,PP5 inh,CTSL1 counter,PAD4 FP inh,PP5 inh confirm,PP1 inh counter
CCc1ccc(NC(=O)CN(CC(=O)Nc2ccc(CC)cc2)CC(C)O)cc1 (configuration not stated),7,6,13,11*,-3,-2,8,5
O=S(=O)([N-]c1nc2ccccc2nc1-[n+]1ccccc1)c1ccc(Cl)cc1,-18,8,-36,1,-2,-2,.,.
Oc1ccc2ccccc2c1-c1sc(Nc2ccccc2)n[n+]1-c1ccc(F)cc1,28,2,0,2,6,-2,.,.
CC(=NNC(=O)c1ccccc1C)c1ccc(N2CCOCC2)cc1,.,7,.,.,.,.,.,.
O=C1S/C(=C\c2ccc(N3CCOCC3)o2)C(=O)N1Cc1c(F)cccc1Cl,13,7,-3,0,1,-6,.,.
CC1NC(=O)c2ccccc2-n2c1nc1cc(F)ccc1c2=O (configuration not stated),-18,.,.,-2,.,1,.,.
Cc1cccc(NC(=O)C2C3C=CC(O3)C2C(=O)O)c1 (configuration not stated),-5,.,8,9.8*,2,-4,-1,4
COC(=O)c1c(NC(=O)C2C3CCC(O3)C2C(=O)O)sc2c1CCCCCC2 (configuration not stated),4,3,-7,12*,-1,2,0,-1
Nc1ccccc1C(=O)N1CCc2ccccc21,-3,3,3,10*,-1,-9,-3,-4
CCC(CO)Oc1cc(NCc2ccc(O)cc2)c2ncn(C(C)C)c2c1 (configuration not stated),4,1,.,.,.,-3,.,.
CC(C)C(=O)Nc1nnc(SCC(=O)Nc2ccc3c(c2)OCCO3)s1,7,4,8,13*,-6,-3,-5,-2
O=C(/C=C/c1ccco1)NC(=S)Nc1ccccc1N1CCOCC1,15,5,-5,9.7*,1,-6,0,1
O=C(NN=Cc1ccc(Cl)s1)c1cccs1,.,2,.,.,.,.,.,.
NC(=O)COc1ccc(C=NNC(=O)C2CCCN2S(=O)(=O)c2ccc(Cl)cc2)cc1 (configuration not stated),.,1,.,.,.,.,.,.
COc1cc(C=NNC(=O)c2ccc(Cl)cc2)ccc1Oc1ccc([N+](=O)[O-])cn1,.,4,.,.,.,.,.,.
